Among the data in article PMC10552104 (ACS Omega, 2023) are IC50 values, retold here.

Format in all cases: cell-based
The test system of assay [1] is B16 melanoma cancer cell line. Put plainly: MTT cytotoxicity assay, B16. The note with it: Mus musculus, B16, 24 h, read-out: IC50 B16. The essentials:
(§1)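 IC50 values in μM, reported as mean ± S.D. from the table footnote; the same footnote covers the three cancer lines and the normal CHO–K1 line. The full series of test compounds was screened on each line.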
Background: Formazan colour is commonly taken as a measure of viable cells.

The subject of assay [2] is DU145 prostate cancer cell line. Description: MTT cytotoxicity assay, DU145. Conditions: Homo sapiens, DU-145, 24 h, read-out: IC50 DU145. The essentials: as §1
Assay [3] has as its system HepG2 hepatocellular carcinoma cells. Put plainly: MTT cytotoxicity assay, HepG2. Conditions: Homo sapiens, HepG2, 24 h, read-out: IC50 HepG2. The essentials:
as §1

For `c1ccc(C(c2c[nH]c3ccccc23)c2c[nH]c3ccccc23)cc1` [1a, 3,3′-(Phenylmethylene)bis(1H-indole)], the half-inhibitory concentration (IC50) (in general, the point on the concentration scale where inhibition reaches its midpoint) turned out to be 9.88 ± 1.19 µM in assay [1], 5.24 ± 0.67 µM in assay [2] and 4.62 ± 0.03 µM in assay [3].

Regarding `COc1ccc2[nH]cc(C(c3ccc(C)cc3)c3c[nH]c4ccc(OC)cc34)c2c1` [1c, 3,3′-(p-Tolylmethylene)bis(5-methoxy-1H-indole)], the results for the IC50 in assay [1], in assay [2] and in assay [3] were 36 ± 1.09 µM, 2.02 ± 0.74 µM and 5.47 ± 0.56 µM, respectively.

Turning to `COc1ccc(C(c2c[nH]c3ccc(C#N)cc23)c2c[nH]c3ccc(C#N)cc23)cc1` [1g, 3,3′-((4-Methoxyphenyl)methylene)bis(1H-indole-5-carbonitrile)], the IC50 in assay [1] was determined as 9.82 ± 0.52 µM; in assay [2] it was 8.13 ± 0.77 µM; in assay [3], 6.33 ± 1.8 µM.

On to `COc1ccc(C(c2c(-c3ccccc3)[nH]c3ccccc23)c2c(-c3ccccc3)[nH]c3ccccc23)cc1OC` [1i, 3,3′-((3,4-Dimethoxyphenyl)methylene)bis(2-phenyl-1H-indole)], for which the 50% inhibitory concentration (IC50) came out at 15.9 ± 0.25 µM in assay [1], 10.3 ± 0.87 µM in assay [2] and 7.43 ± 1.6 µM in assay [3].

Consider `O=[N+]([O-])c1ccc(C(c2c[nH]c3ccccc23)c2c[nH]c3ccccc23)cc1` [1k, 3,3′((4-Nitrophenyl)methylene)bis(1H-indole)], for which the IC50 in assay [1] turned out to be 29.2 ± 2.38 µM; in assay [2] it was 1.09 ± 0.92 µM; in assay [3], 5.28 ± 0.24 µM.

Take `c1ccc2c(C(c3c[nH]c4ccccc34)c3c[nH]c4ccccc34)cccc2c1` [1m, 3,3′-(Naphthalen-1-ylmethylene)bis(1H-indole)]: the figures for the IC50 in assay [1], in assay [2] and in assay [3] were 9.49 ± 1.97 µM, 8.18 ± 0.74 µM and 7.54 ± 1.19 µM, respectively.

As for `c1ccc2c(C(c3c[nH]c4ccccc34)c3c[nH]c4ccccc34)c3ccccc3cc2c1` [1n, 3,3′-(Anthracen-9-ylmethylene)bis(1H-indole)], the values for the IC50 in assay [1], in assay [2] and in assay [3] were 13.6 ± 0.92 µM, 6.87 ± 1.06 µM and 11.9 ± 0.1 µM, respectively.

Turning to `c1coc(C(c2c[nH]c3ccccc23)c2c[nH]c3ccccc23)c1` [1o, 3,3′-(Furan-2-ylmethylene)bis(1H-indole)], the IC50 in assay [1] turned out to be 16.1 ± 0.79 µM; in assay [2], 60.8 ± 1.24 µM; in assay [3], 5.87 ± 0.3 µM.

As for `Brc1ccc2[nH]cc(C(c3ccco3)c3c[nH]c4ccc(Br)cc34)c2c1` [1p, 3,3′-(Furan-2-ylmethylene)bis(5-bromo-1H-indole)], the IC50 is 19.7 ± 0.87 µM in assay [1], 19.4 ± 0.88 µM in assay [2] and 11.4 ± 1.37 µM in assay [3].

As to `c1ccc(-c2[nH]c3ccccc3c2C(c2ccco2)c2c(-c3ccccc3)[nH]c3ccccc23)cc1` [1q, 3,3′-(Furan-2-ylmethylene)bis(2-phenyl-1H-indole)], the figures for the IC50 in assay [1], in assay [2] and in assay [3] were 23.5 ± 7 µM, 39.5 ± 1.02 µM and 5 ± 0.01 µM, respectively.

As for `Cc1[nH]c2ccccc2c1C(c1cccs1)c1c(C)[nH]c2ccccc12` [1r, 3,3′-(Thiophen-2-ylmethylene)bis(2-methyl-1H-indole)], the IC50 in assay [1] was 15.7 ± 2.1 µM; in assay [2], 21.2 ± 2.01 µM; in assay [3], 5.82 ± 0.5 µM.

On to `COc1cc(C(c2c[nH]c3ccccc23)c2c[nH]c3ccccc23)cc(OC)c1O` [1s, 4-(Di(1H-indol-3-yl)methyl)-2,6-dimethoxyphenol], for which the IC50 in assay [1] was found to be 7.02 ± 0.32 µM; in assay [2] it was 22.6 ± 0.98 µM; in assay [3] it was 7.01 ± 0.53 µM.

Consider `COc1ccc(C(c2c[nH]c3ccccc23)c2c[nH]c3ccccc23)cc1OC` [1t, 3,3′-((3,4-Dimethoxyphenyl)methylene)bis(1H-indole)], for which the IC50 was 8.14 ± 1.45 µM in assay [1], 12.2 ± 0.96 µM in assay [2] and 8.12 ± 0.87 µM in assay [3].

On to `COc1cccc2c1C(=O)c1c(O)c3c(c(O)c1C2=O)C[C@@](O)(C(=O)CO)C[C@@H]3O[C@H]1C[C@H](N)[C@H](O)[C@H](C)O1` [doxorubicin, reference compound], for which the IC50 in assay [1] stood at 0.8 ± 0.12 µM; in assay [2] it was 0.7 ± 0.13 µM; in assay [3] it was 0.6 ± 0.12 µM.
